Measured values reported in ChEMBL document CHEMBL5316375, “Discovery of Novel, Selective Prostaglandin EP4 Receptor Antagonists with Efficacy in Cancer Models” (ACS Med Chem Lett, 2023).
Blank lines part the entries; values can stand above or below the molecule they belong to.

Columns and labels:
[1] = biological target: T1, Prostaglandin E2 receptor EP1 subtype (Homo sapiens, UniProt P34995); experiment: Antagonist activity at EP1 receptor (unknown origin)
T1 sequence (P34995 whole entry): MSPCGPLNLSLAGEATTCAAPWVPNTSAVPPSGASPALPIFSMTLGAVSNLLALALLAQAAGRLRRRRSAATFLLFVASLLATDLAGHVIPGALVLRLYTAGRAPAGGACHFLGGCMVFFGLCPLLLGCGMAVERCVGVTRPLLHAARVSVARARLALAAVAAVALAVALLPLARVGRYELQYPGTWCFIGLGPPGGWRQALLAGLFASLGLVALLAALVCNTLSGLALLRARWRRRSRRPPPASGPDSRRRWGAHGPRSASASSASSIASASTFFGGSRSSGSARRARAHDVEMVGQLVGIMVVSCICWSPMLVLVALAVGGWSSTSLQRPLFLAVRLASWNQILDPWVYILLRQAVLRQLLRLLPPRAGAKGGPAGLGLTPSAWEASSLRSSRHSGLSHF

[2] = biological target: T1, Prostaglandin E2 receptor EP1 subtype; experiment: Displacement of [3H]-PGE2 from EP1 receptor membrane (unknown origin) measured after 2 hrs by Microscint-O scintillation counting analysis; format: cell membranes
[3] = biological target: Voltage-gated inwardly rectifying potassium channel KCNH2 (Homo sapiens, UniProt Q12809); experiment: Inhibition of hERG; format: toxicity
Sequence of Voltage-gated inwardly rectifying potassium channel KCNH2 (Q12809 whole entry): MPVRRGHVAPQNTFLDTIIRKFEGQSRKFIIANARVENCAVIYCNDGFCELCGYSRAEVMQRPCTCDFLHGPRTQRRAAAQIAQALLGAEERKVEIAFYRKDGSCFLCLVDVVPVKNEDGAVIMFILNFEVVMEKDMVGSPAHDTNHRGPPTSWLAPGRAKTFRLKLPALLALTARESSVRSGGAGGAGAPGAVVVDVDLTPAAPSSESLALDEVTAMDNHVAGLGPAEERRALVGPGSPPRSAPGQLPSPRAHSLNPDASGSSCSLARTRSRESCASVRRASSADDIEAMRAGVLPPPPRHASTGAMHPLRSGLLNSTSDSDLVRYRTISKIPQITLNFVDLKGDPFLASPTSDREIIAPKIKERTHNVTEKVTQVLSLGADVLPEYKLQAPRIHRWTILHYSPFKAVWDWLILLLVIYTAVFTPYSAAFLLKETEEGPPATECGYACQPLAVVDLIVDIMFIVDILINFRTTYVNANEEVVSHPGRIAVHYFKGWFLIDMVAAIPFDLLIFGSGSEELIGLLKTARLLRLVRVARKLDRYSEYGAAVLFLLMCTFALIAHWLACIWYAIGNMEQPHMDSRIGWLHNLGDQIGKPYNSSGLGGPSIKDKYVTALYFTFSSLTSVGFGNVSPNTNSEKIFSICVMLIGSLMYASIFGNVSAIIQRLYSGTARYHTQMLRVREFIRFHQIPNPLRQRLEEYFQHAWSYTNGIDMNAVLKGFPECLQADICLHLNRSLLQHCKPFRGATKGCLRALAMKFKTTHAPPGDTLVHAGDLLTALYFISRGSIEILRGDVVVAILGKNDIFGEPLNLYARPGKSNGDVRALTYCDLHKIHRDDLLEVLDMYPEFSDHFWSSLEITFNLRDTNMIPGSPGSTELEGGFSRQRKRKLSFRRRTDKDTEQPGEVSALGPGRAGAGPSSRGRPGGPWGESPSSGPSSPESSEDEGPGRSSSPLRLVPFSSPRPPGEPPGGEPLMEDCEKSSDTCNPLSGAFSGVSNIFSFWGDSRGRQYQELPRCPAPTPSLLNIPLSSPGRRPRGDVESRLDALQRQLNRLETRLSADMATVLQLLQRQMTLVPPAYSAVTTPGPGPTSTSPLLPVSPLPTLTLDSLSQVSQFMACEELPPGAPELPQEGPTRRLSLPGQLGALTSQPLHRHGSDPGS

[4] = Cmax in Sprague-Dawley rat at 10 mg/kg, po; format: ADME, organism-based; design: dose 10 mg/kg, route po; conditions: in vivo
[5] = AUC (0 to infinity) in Sprague-Dawley rat at 10 mg/kg, po; format: ADME, organism-based; design: dose 10 mg/kg, route po; conditions: in vivo
[6] = biological target: T2, Prostaglandin E2 receptor EP3 subtype (Homo sapiens, UniProt P43115); experiment: Displacement of [3H]-PGE2 from EP3 receptor membrane (unknown origin) measured after 2 hrs by Microscint-O scintillation counting analysis; format: cell membranes
T2 sequence (P43115 whole entry): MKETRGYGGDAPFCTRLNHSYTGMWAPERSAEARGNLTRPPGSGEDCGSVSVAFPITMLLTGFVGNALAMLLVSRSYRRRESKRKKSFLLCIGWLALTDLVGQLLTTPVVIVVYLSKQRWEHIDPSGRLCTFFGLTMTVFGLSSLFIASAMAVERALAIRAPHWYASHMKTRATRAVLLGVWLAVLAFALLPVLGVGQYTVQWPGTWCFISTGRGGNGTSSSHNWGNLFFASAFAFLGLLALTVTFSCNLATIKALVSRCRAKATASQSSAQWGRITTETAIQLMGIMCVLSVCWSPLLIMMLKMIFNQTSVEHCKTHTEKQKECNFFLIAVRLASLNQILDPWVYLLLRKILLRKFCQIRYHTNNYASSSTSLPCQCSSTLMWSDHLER

[7] = Oral bioavailability in Sprague-Dawley rat at 10 mg/kg; format: ADME, organism-based; conditions: in vivo
[8] = Microsomal stability in rat liver microsomes assessed as half life at 1 uM measured for 60 mins by LC-MS/MS analysis; format: ADME, Microsome
[9] = Plasma protein binding in human at 1 uM incubated for 6 hrs by LC-MS/MS analysis; format: ADME, cell-free
[10] = Plasma protein binding in mouse at 1 uM incubated for 6 hrs by LC-MS/MS analysis; format: ADME, cell-free
[11] = Toxicity in BALB/c mouse allografted with CT26 cells assessed as reduction in body weight at 75 to 150 mg/kg, po administered daily for 21 days and measured every 2 to 3 days in presence of 300 mg/kg capecitabine; format: organism-based; conditions: in vivo, 504 h, dose 75-150 mg/kg, time 21 day
Outline: (§1)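 CT-26 tumors in BALB/c mice (n = 6/group) dosed orally once daily from day 8 after implantation until day 21, in vehicle 0.5% carboxymethylcellulose sodium. Groups: vehicle, capecitabine 300 mg/kg alone, or capecitabine 300 mg/kg plus EP4 antagonist at 75 or 150 mg/kg. Tumor volume, TGI versus vehicle, body weight and tumor weight were recorded, with Dunnett's test.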

[12] = Plasma protein binding in mouse assessed as parent compound remaining at 1 uM incubated for 6 hrs by LC-MS/MS analysis; format: ADME, cell-free
[13] = Half life in Sprague-Dawley rat at 10 mg/kg, po; format: ADME, organism-based; conditions: in vivo
[14] = Tmax at Sprague-Dawley rat at 10 mg/kg, po; format: ADME, organism-based; conditions: in vivo
[15] = biological target: T2, Prostaglandin E2 receptor EP3 subtype; experiment: Antagonist activity at EP3 receptor (unknown origin)
[16] = Plasma protein binding in rat assessed as parent compound remaining at 1 uM incubated for 6 hrs by LC-MS/MS analysis; format: ADME, cell-free
[17] = Clearance in Sprague-Dawley rat at 1 mg/kg, iv; format: ADME, organism-based; conditions: in vivo
[18] = Plasma protein binding in rat at 1 uM incubated for 6 hrs by LC-MS/MS analysis; format: ADME, cell-free
[19] = Microsomal stability in human liver microsomes assessed as half life at 1 uM measured for 60 mins by LC-MS/MS analysis; format: ADME, Microsome
[20] = biological target: T3, Prostaglandin E2 receptor EP2 subtype (Homo sapiens, UniProt P43116); experiment: Displacement of [3H]-PGE2 from EP2 receptor membrane (unknown origin) measured after 2 hrs by Microscint-O scintillation counting analysis; format: cell membranes
T3 sequence (P43116 whole entry): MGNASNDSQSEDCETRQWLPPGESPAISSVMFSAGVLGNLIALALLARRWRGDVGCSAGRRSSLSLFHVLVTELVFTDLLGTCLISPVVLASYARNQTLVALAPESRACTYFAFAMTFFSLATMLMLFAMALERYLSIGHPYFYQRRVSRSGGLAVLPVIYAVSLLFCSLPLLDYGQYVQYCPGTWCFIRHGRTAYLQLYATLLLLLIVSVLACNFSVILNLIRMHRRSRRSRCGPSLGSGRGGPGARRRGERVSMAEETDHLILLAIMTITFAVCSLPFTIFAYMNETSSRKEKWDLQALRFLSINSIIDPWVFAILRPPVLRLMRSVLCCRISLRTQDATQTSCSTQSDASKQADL

[21] = Toxicity in BALB/c mouse allografted with CT26 cells assessed as body weight loss at 75 to 150 mg/kg, po qd administered for 11 days and measured every 2 to 3 days; format: organism-based; conditions: in vivo, 264 h, dose 75-150 mg/kg, time 11 day
Outline: (§2)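 CT-26 tumors in BALB/c mice grown to 100–200 mm3, then animals randomized (n = 6/group). Dosing was oral, once daily for 11 days, in vehicle 0.5% carboxymethylcellulose sodium in PBS. Groups: vehicle, 75 or 150 mg/kg, or E7046 150 mg/kg. Tumor volume, TGI versus vehicle, body weight and day-11 tumor weight were recorded, with Dunnett's test versus vehicle.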

[22] = Volume of distribution at steady state in Sprague-Dawley rat at 1 mg/kg, iv; format: ADME, organism-based; conditions: in vivo, read-out: Vdss
[23] = AUC (0 to t) in Sprague-Dawley rat at 1 mg/kg, iv; format: ADME, organism-based; design: dose 1 mg/kg, route iv; conditions: in vivo
[24] = biological target: T3, Prostaglandin E2 receptor EP2 subtype; experiment: Antagonist activity at EP2 receptor (unknown origin)
[25] = AUC (0 to infinity) in Sprague-Dawley rat at 1 mg/kg, iv; format: ADME, organism-based; design: dose 1 mg/kg, route iv; conditions: in vivo
[26] = AUC (0 to t) in Sprague-Dawley rat at 10 mg/kg, po; format: ADME, organism-based; design: dose 10 mg/kg, route po; conditions: in vivo
[27] = Plasma protein binding in human assessed as parent compound remaining at 1 uM incubated for 6 hrs by LC-MS/MS analysis; format: ADME, cell-free
[28] = Cmax in Sprague-Dawley rat at 1 mg/kg, iv; format: ADME, organism-based; design: dose 1 mg/kg, route iv; conditions: in vivo
[29] = Half life in Sprague-Dawley rat at 1 mg/kg, iv; format: ADME, organism-based; conditions: in vivo
[30] = Microsomal stability in mouse liver microsomes assessed as half life at 1 uM measured for 60 mins by LC-MS/MS analysis; format: ADME, Microsome
[31] = tested on: CT26; experiment: Antitumor activity against mouse CT26 cells allografted in BALB/c mouse assessed as mean tumor volume at 150 mg/kg, po qd administered every day for 11 days measured for every 2 or 3 days (reference value: 2145.58 +/- 152.9 mm3); format: functional; conditions: time 11 day; outline: as §2
[32] = tested on: CT26; experiment: Antitumor activity against mouse CT26 cells allografted in BALB/c mouse assessed as tumor growth inhibition at 150 mg/kg, po qd administered every day for 11 days measured for every 2 or 3 days relative to control; format: functional; conditions: CT26, 264 h, time 11 day, read-out: TGI; outline: as §2
[33] = Toxicity in BALB/c mouse allografted with CT26 cells assessed as effect on body weight at 300 mg/kg, po administered daily for 21 days and measured every 2 to 3 days; format: organism-based; conditions: in vivo, 504 h, time 21 day; outline: as §1
[34] = tested on: CT26; experiment: Antitumor activity against mouse CT26 cells allografted in BALB/c mouse assessed as tumor growth inhibition at 300 mg/kg, po qd administered for 21 days starting from day 8 post tumor implantation measured once for every 2 or 3 days relative to control; format: functional; conditions: CT26, 504 h, time 21 day, read-out: TGI; outline: as §1
[35] = tested on: CT26; experiment: Antitumor activity against mouse CT26 cells allografted in BALB/c mouse assessed as mean tumor volume at 300 mg/kg, po qd administered for 21 days starting from day 8 post tumor implantation measured once for every 2 or 3 days (reference value: 2036.95 +/- 333.12 mm3); format: functional; conditions: time 21 day; outline: as §1
[36] = biological target: Prostaglandin E2 receptor EP4 subtype (Homo sapiens, UniProt P35408); experiment: Antagonist activity at human EP4 receptor overexpressed in HEK293 cells assessed as inhibition of PGE2-induced cAMP formation preincubated for 15 mins followed by PGE addition and measured after 30 mins by Eu-cAMP tracer based assay; format: functional, cell-based
Sequence of Prostaglandin E2 receptor EP4 subtype (P35408 whole entry): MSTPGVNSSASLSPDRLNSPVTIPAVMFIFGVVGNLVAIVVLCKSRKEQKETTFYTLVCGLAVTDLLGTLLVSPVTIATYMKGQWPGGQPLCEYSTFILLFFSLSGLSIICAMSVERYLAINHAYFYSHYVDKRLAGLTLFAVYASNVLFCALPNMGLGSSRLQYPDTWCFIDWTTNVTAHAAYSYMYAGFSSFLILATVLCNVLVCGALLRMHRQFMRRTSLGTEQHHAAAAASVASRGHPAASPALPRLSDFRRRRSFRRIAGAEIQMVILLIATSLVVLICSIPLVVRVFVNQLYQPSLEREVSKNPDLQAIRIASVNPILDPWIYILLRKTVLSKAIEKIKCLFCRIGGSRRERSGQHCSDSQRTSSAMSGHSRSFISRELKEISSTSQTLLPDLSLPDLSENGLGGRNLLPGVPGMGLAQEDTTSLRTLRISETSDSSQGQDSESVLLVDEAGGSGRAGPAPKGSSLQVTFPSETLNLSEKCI

SMILES: C[C@H](NC(=O)c1c(C(F)F)nn(C)c1Oc1cccc(C(F)(F)F)c1)c1ccc(C(=O)O)cc1 [PALUPIPRANT]
Activity [31]: 1619.76 mm3 | inhibition in vivo at 150 mg/kg [32]: 25.9%

SMILES: CCCCCOC(=O)Nc1nc(=O)n([C@@H]2O[C@H](C)[C@@H](O)[C@H]2O)cc1F [CAPECITABINE]
Activity [33]: Non-Toxic | inhibition in vivo at 300 mg/kg [34]: 67.9% | Activity [35]: 707.13 mm3

SMILES: COc1ccc(Br)cc1S(=O)(=O)NC(=O)/C=C/c1ccccc1Cc1ccc2ccccc2c1
IC50 [15]: 0.033 µM

Further lines, with some results ahead:

IC50 [1]: > 10 µM | Ki [2]: > 9.6 µM | Cmax [4]: 8240 ng/mL | AUC(0-inf) [5]: 25700 ng·h/mL | Ki [6]: > 6.4 µM | bioavailability [7]: 76.1% | half-life at 1 µM [8]: 4.33 h | PPB [9]: 99.68% | PPB [10]: 99.66% | residual activity [12]: 70.47% | half-life [13]: 2.7 h | Tmax [14]: 0.5 h | IC50 [15]: > 10 µM | residual activity [16]: 88.79% | clearance [17]: 4.95 mL/min/kg | PPB [18]: 99.73% | half-life at 1 µM [19]: 0.404 h | Ki [20]: > 8.8 µM | Vd [22]: 0.41 L/kg | AUC(0-t) [23]: 3380 ng·h/mL | IC50 [24]: > 10 µM | AUC(0-inf) [25]: 3420 ng·h/mL | AUC(0-t) [26]: 25700 ng·h/mL | residual activity [27]: 83.02% | Cmax [28]: 4630 ng/mL | half-life [29]: 1.4 h | half-life at 1 µM [30]: 1.64 h
SMILES: C[C@H](NC(=O)c1c(Nc2cccc(C(F)(F)F)c2)c2ccccc2n1C)c1ccc(C(=O)O)cc1
IC50 [3]: > 40 µM | Activity [11]: Non-Toxic | Activity [21]: Non-Toxic

IC50 [36]: > 10 µM
SMILES: C[C@H](NC(=O)c1c(Nc2cccc(C(F)(F)F)c2)c2ccccc2n1C)c1ccc(C(N)=O)cc1

Ki [2]: > 9.6 µM | Ki [6]: > 6.4 µM | Ki [20]: > 8.8 µM
SMILES: Cn1c(C(=O)NC2(c3ccc(C(=O)O)cc3)CC2)c(Nc2cccc(C(F)(F)F)c2)c2ccccc21
